Bioassay records deposited in PubChem by Johns Hopkins Ion Channel Center.
KCNK9 block – inhibitors of human KCNK9 two-pore domain potassium channel; Q9NPC2; HEK293 KCNK9, FluxOR thallium flux fluorescence; stronger effect = lower value; B-score at 10 µM; 310,000 compounds, 1.2% hits; AID 488922;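 active = ratio B-score over 3 SD below the library mean, with starting fluorescence within 5 SD of its mean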;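 note: negative B-score means less thallium flux so channel inhibition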
KCNQ1 inh – blocks the human KCNQ1 potassium channel. P51787. CHO-K1 KCNQ1, FluxOR thallium flux fluorescence; stronger effect = higher value. B-score at 10 µM. 310,000 compounds, 1.3% hits;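 active = compounds whose thallium flux B-score, printed positive for inhibition, exceeds three library SD while starting fluorescence stays within three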;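 note: channel opened by potassium depolarization with thallium stimulus after 20 min compound exposure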
Kir21 inh – blocks the mouse Kir2.1 inward-rectifier potassium channel; HEK293-Kir2.1, FluxOR thallium flux fluorescence; stronger effect = lower value; 310,000 compounds, 0.85% hits; P35561; B-score at 10 µM;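 active = fluorescence ratio B-score at or below minus 3 SD of library scores, with starting-brightness B-score within 2 SD, cut at about -4.2 in these data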;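 note: channel flux triggered by added potassium and thallium sulfate stimulus; B-score of peak minus minimum fluorescence over baseline after thallium stimulus; more negative B-score means stronger Kir2.1 block with less thallium influx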
hERG protect – hERG (human) protection from proarrhythmic block | Q12809 | 310,000 compounds, 0.51% hits | activation (rescue from dofetilide block), less the hit threshold, % at 10 µM | CHO-hERG, FluxOR thallium flux, dofetilide IC70 present | AID 1511;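 active = activation above the mean of controls blocked by dofetilide plus 5 SD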;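 note: thallium influx through hERG after potassium depolarization seen as dye fluorescence rise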
KCNK3 inh – human KCNK3 channel inhibition, primary screen | O14649 | CHO-KCNK3 thallium flux, FluxOR fluorescence; stronger effect = lower value | B-score at 10 µM | 340,000 compounds, 0.84% hits;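 active = B-score under library mean minus 4 SD, starting fluorescence ratio at most library mean plus 5 SD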;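 note: more negative B-score means stronger inhibition of thallium flux through KCNK3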
Target sequence (O14649 whole entry, looked up): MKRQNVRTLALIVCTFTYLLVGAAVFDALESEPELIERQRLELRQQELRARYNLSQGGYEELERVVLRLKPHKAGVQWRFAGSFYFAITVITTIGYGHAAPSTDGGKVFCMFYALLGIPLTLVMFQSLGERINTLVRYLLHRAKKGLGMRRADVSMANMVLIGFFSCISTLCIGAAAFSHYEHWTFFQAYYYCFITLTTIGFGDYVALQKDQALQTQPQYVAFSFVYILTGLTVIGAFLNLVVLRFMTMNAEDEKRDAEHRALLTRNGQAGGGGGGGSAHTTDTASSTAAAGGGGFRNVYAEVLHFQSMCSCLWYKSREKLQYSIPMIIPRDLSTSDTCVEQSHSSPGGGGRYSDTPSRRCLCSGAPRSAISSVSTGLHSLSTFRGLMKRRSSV
KCNQ1 pot – potentiates or activates the human KCNQ1 potassium channel. P51787. CHO-K1 KCNQ1, thallium flux FluxOR fluorescence; stronger effect = higher value. B-score at 10 µM. 310,000 compounds, 0.35% hits. AID 2648;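 active = fluorescence ratio B-score, a plate-corrected score, at least three library SD, with initial intensity B-score within 5 SD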
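Medium – assay buffer, equal DMSO in all wells · Material – CHO-K1 cell line with stable KCNQ1 potassium channel expression · Signal – kinetic FluxOR thallium fluorescence, 10-s 1-Hz baseline, 110-s post-stimulus read · Compound – single concentration per compound, DMSO matched to controls · Schedule – 37 °C overnight plating, 90-min dark dye load, 20-min compound pretreatment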
KCNK9 inh conf – confirmation of human KCNK9 potassium channel inhibitors; 4,900 compounds, 43% hits; inhibition, % at 10 µM; shares compounds with KCNK9 block; HEK293 KCNK9 cells, FluxOR thallium flux fluorescence;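 active = thallium signal inhibited by more than 5 SD of the compound-free buffer control wells, on both duplicate plates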;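 note: 0% = assay buffer control wells without compound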
Kir2-1 spec – tests whether KCNK9 modulators also affect mouse Kir2.1 | shares compounds with KCNK9 block | Kir2.1 cells, FluxOR thallium flux fluorescence | inhibition, % at 10 µM | 4,900 compounds, 4% hits;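 active = thallium signal drop more than 5 SD beyond the mean of the no-compound control wells, seen in both duplicate plates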;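 note: signal is fluorescence rise after thallium addition divided by baseline fluorescence; plate controls were assay buffer only for no effect and full block by chlorpromazine control for full effect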
HEK293 Tl ctr – second counter-screen for KCNK9 modulators: effect in non-induced cells | shares compounds with KCNK9 block | non-induced KCNK9-HEK293, FluxOR thallium flux | inhibition, % at 10 µM | 4,900 compounds, 40% hits;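 active = thallium signal drop beyond 5 SD of the untreated control mean, on both duplicate plates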;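 note: plate controls were buffer only IC0 wells for no effect and SID17386958 at its maximal inhibitory level for full effect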
Numbers without * were called inactive; i = inactive; . = no result given. Most compounds without a hit are left out; they make up all but 3.7% or so of the library.

SMILES	KCNK9 block	KCNQ1 inh	Kir21 inh	hERG protect	KCNK3 inh	KCNQ1 pot	KCNK9 inh conf	Kir2-1 spec	HEK293 Tl ctr
OC1(c2ccc(OC(F)F)cc2)CSC(=Nc2cccnc2)N1C1CC1 (stereo not drawn)	i	i	-0.99	-13	i	i	.	.	.
CCOC(=O)C1(CC2CC2)CCN(Cc2ccc3cccc(F)c3n2)CC1	i	i	-3.2	-6	i	i	i	i	i
O=C(O)c1cc(=O)[nH]c2ccccc12	.	.	.	.	i	.	.	.	.
C=CCOc1ccc(CN(C)Cc2nc3cc(C(F)(F)F)ccc3c(=O)[nH]2)cc1	i	i	-2.2	-16	i	i	i	i	i
CC(Oc1cccc(Cl)c1)C(=O)N1CCN(c2ncccn2)CC1 (stereo not drawn)	.	.	.	.	i	.	.	.	.
COc1ccc(Cn2nc(C)n(N(C)c3ncc(C(F)(F)F)cc3Cl)c2=O)cc1	i	i	-0.52	-5	i	i	i	i	i
COc1ccc(C(=O)N2CCCC(Nc3ccc(C(C)C)cc3)C2)c(OC)n1 (stereo not drawn)	i	i	-0.25	-12	i	i	i	i	i
Cc1ccc(CSc2nnc(C(F)(F)F)n2Cc2ccc(F)cc2)cc1	-9.6*	i	-1.2	-8	i	i	29%*	i	39%*
CCOC(=O)c1c(NC(=O)CSc2nnc(C)s2)sc2c1CCC(C)C2 (stereo not drawn)	-9.8*	i	0.21	-13	i	i	i	i	52%*
Cc1c2ccccc2cc[n+]1CCCS(=O)(=O)[O-]	i	i	0.3	-10	i	i	.	.	.
COC(=O)c1ccc(C(=O)OC)c(NC(=O)CN(C)Cc2cccc(Cl)c2Cl)c1	-12*	i	-2.3	-12	i	i	80%*	i	46%*
COc1cnc(SCc2ccc(Cl)cc2Cl)nc1Cl	i	i	1.4	-6	i	i	i	i	30%*
Cc1cc(C(=O)CCC(=O)NCc2ccccc2F)c(C)s1	i	i	0.72	-10	i	i	.	.	.
O=C(NCc1ccc2c(c1)OCO2)c1ccc(CS(=O)(=O)c2cccc(C(F)(F)F)c2)o1	i	i	-0.75	-16	i	i	.	.	.
N#Cc1c(C#N)c(SSc2c(C#N)c(C#N)c(N)n2-c2ccccc2)n(-c2ccccc2)c1N	.	.	.	.	i	.	.	.	.
COc1ccc(S(=O)(=O)N(C)C)cc1NS(=O)(=O)c1ccc(F)c(F)c1F	i	i	-2.6	-9	i	i	.	.	.
Cc1ccc(S(=O)(=O)c2ccc([N+](=O)[O-])cn2)cc1	i	i	-2.8	-22	i	i	.	.	.
Cc1ccc(CC(=O)OC(C)C(=O)NC2CCCCC2C)cc1C (stereo not drawn)	.	.	.	.	i	.	.	.	.
COc1ccc(Nc2c3c(nc4ccccc24)CCCC3)cc1OC	i	i	0	-7	i	i	.	.	.
CCCCCCCCN1[C@@H](CC(=O)OC)c2cc(F)ccc2S1(=O)=O	i	i	-0.77	-5	i	i	.	.	.
COc1cccc(CNC(=O)Cn2c(=O)n(CCC(=O)N3CCCCC3)c(=O)c3sccc32)c1	i	i	-1.6	-7	i	i	.	.	.
CC(=O)N1c2ccc(S(=O)(=O)N(C)CC(=O)Nc3ccccc3C)cc2CC1C (stereo not drawn)	i	i	0.7	-5	i	i	.	.	.
COc1cc(-c2c(C#N)c(N)nc(SCc3ccncc3)c2C#N)cc(OC)c1OC	-10*	i	0.05	-16	i	i	i	i	27%*
O=C(CC1CCCC1)N1CCCC(Nc2ccc(F)cc2)C1 (stereo not drawn)	i	i	-3.5	-10	i	i	i	i	i
COc1ccc(C(=O)N(Cc2nc(-c3ccc(C)cc3)no2)C2CCCCC2)cc1OC	i	i	-1.5	-1	i	i	i	i	i
SMILES	KCNK9 block	KCNQ1 inh	Kir21 inh	hERG protect	KCNK3 inh	KCNQ1 pot	KCNK9 inh conf	Kir2-1 spec	HEK293 Tl ctr
N#C/C(=C/c1ccc(N2CCCCC2)cc1)c1cccc(F)c1	i	i	-1.4	-10	i	i	.	.	.
CCOC(=O)C1CCN(Cc2cc(Cl)c3ccccc3c2O)CC1	i	i	1	0	i	i	i	i	i
Cc1ccc(C(=O)Nc2cccc(C(F)(F)F)c2)cc1Nc1ncnc2nc[nH]c12	i	i	0.09	-5	.	i	.	.	.
CCOC(=O)Cn1cnc2scc(-c3ccc(C)c(C)c3)c2c1=O	i	i	0.97	-6	i	i	i	i	i
Fc1ccc2c(c1)Sc1ccc(Cl)cc1CC2N1CCN(CCC2OCCO2)CC1 (stereo not drawn)	i	i	-0.56	-27	i	i	i	i	i
CN(C)CC/C=C1\c2ccccc2Sc2cc(F)c(Cl)cc21	i	i	-4.8*	-18	i	i	i	49%*	i
Cc1cccc(OCc2nc(-c3ccc(Br)o3)no2)c1	i	i	0.42	-7	i	i	i	i	24%*
COc1cccc(Oc2ccc(C(F)(F)F)cc2N)c1	-8.4*	i	0.54	-12	i	i	54%*	i	32%*
Cc1cc(Cl)c(OCCOCCN2CCN(C)CC2)c(Br)c1	i	i	-0.05	-8	i	i	.	.	.
CCOC(=O)c1ccccc1NC(=O)COC(=O)C(CCSC)NC(=O)COc1ccccc1 (stereo not drawn)	i	i	-0.65	-13	i	i	.	.	.
O=C(N/N=C/C(Cl)=C/c1ccccc1)c1ccccc1F	i	i	-3.3	-6	i	i	.	.	.
CC(C)(C)[C@H]1CCC(=O)N([C@H](CSc2ccc(Br)cc2)Cc2ccccc2)CC1	.	.	.	.	i	.	.	.	.
Cc1cccc(N2CCN(Cc3nc(-c4cccc(Cl)c4)oc3C)CC2)n1	i	i	-1.8	-17	i	i	i	i	i
CCOc1ccc(C(=O)Nc2cc(NC(=O)c3ccc(OCC)c(Cl)c3)cc(C(=O)O)c2)cc1Cl	i	i	0.28	-10	i	i	i	i	i
